In ChEMBL document CHEMBL1671691 (Antimicrob Agents Chemother, 2010) one finds log10FFU and EC50 data, which are given here for one compound.

In test [1] the test system is Influenza A virus. The test is described as follows: Antiviral activity against sInfluenza A virus (A/Washington/29/2009(H1N1)) infected in MDCK cells from Mill Hill assessed as log reduction in viral titer at 4.7 uM after 24 hrs by immunofluorescent assay. The test is classed as functional, Influenza A virus (A/Washington/29/2009(H1N1)). In short, it runs like this: (§1)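 MDCK cells (ATCC or Mill Hill) infected with 2009 pandemic H1N1 at MOI ~0.01, 1 h adsorption at 4°C, washed. DMEM with 2 μg/ml TPCK-trypsin plus drug for 24 h at 37°C. Supernatants titrated on MDCK cells by focus formation: methanol/acetic acid fixation, anti-nucleoprotein MAbs, FITC secondary, foci counted. Titre as log10 FFU per 100 μl; detection limit <10 FFU; quadruplicate wells.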

Test [2] concerns Influenza A virus. The test is described as follows: Antiviral activity against Influenza A virus (A/Mexico/4604/2009(H1N1)) infected in MDCK cells from ATCC assessed as log reduction in viral titer at 14.2 uM after 24 hrs by immunofluorescent assay. The test is classed as functional. In short, it runs like this: (§2)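 Yield reduction in MDCK-ATCC or MDCK-Mill Hill cells infected at MOI ∼0.01. Adsorption 1 h at 4°C, washed, then DMEM with 2 μg/ml TPCK-trypsin and drug. At 24 h, supernatants were titrated by immunofluorescent focus assay on MDCK cells with anti-NP monoclonals and FITC secondary. Titres as log10 FFU per 100 μl; detection limit <10 FFU. Quadruplicate, mean ± SD.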

Test [3] has as its system Influenza A virus. The test is described as follows: Antiviral activity against sInfluenza A virus (A/Washington/29/2009(H1N1))) infected in MDCK cells from Mill Hill assessed as log reduction in viral titer at 14.2 uM after 24 hrs by immunofluorescent assay. The test is classed as functional, Influenza A virus (A/Washington/29/2009(H1N1)). The procedure, abridged: as §1

The subject of test [4] is Influenza A virus. The test is described as follows: microbe, parasite or virus in culture. The note with it: (A/turkey/VA/4529/2002 (H7N2)), MDCK, 72 h.
Test [5] relates to Influenza A virus. Kind of test: Antiviral activity against sInfluenza A virus (A/Washington/29/2009(H1N1)) infected in MDCK cells from Mill Hill assessed as log reduction in viral titer at 42.7 uM after 24 hrs by immunofluorescent assay. The test is classed as functional, Influenza A virus (A/Washington/29/2009(H1N1)). In short, it runs like this:
as §1

Test [6] relates to Influenza A virus. The test is described as follows: Antiviral activity against Influenza A virus (A/Mexico/4604/2009(H1N1)) infected in MDCK cells from Mill Hill assessed as log reduction in viral titer at 1.6 uM after 24 hrs by immunofluorescent assay. The test is classed as functional. In short, it runs like this:
as §2

The subject of test [7] is Influenza A virus. The test is described as follows: Antiviral activity against Influenza A virus (A/Illinois/10/2009(H1N1)) infected in MDCK cells from Mill Hill assessed as log reduction in viral titer at 4.7 uM after 24 hrs by immunofluorescent assay. The test is classed as functional. The procedure, abridged: as §2
Test [8] has as its system Influenza A virus. The test is described as follows: Antiviral activity against Influenza A virus (A/Mexico/4604/2009(H1N1)) infected in MDCK cells from Mill Hill assessed as log reduction in viral titer at 42.7 uM after 24 hrs by immunofluorescent assay. The test is classed as functional. The procedure, abridged: as §2
Test [9] deals with Influenza A virus. Kind of test: Antiviral activity against Influenza A virus (A/Mexico/4604/2009(H1N1)) infected in MDCK cells from Mill Hill assessed as inhibition of viral replication after 3 days by microscopic analysis using crystal violet stain. The test is classed as functional.
Test [10] concerns Influenza A virus. The test is described as follows: Antiviral activity against Influenza A virus (A/Illinois/10/2009(H1N1)) infected in MDCK cells from ATCC assessed as log reduction in viral titer at 128 uM after 24 hrs by immunofluorescent assay. The test is classed as functional. The procedure, abridged: as §2
Test [11] has as its system Influenza A virus. The test is described as follows: Antiviral activity against Influenza A virus (A/California/04/2009(H1N1)) infected in MDCK cells from Mill Hill assessed as log reduction in viral titer at 128 uM after 24 hrs by immunofluorescent assay. The test is classed as functional. The procedure, abridged: as §2
In test [12] the test system is Influenza A virus. Kind of test: Antiviral activity against sInfluenza A virus (A/Washington/29/2009(H1N1)) infected in MDCK cells from ATCC assessed as log reduction in viral titer at 42.7 uM after 24 hrs by immunofluorescent assay. The test is classed as functional, Influenza A virus (A/Washington/29/2009(H1N1)). In short, it runs like this: as §1
The subject of test [13] is Influenza A virus. Kind of test: Antiviral activity against Influenza A virus (A/Mexico/4604/2009(H1N1)) infected in MDCK cells from ATCC assessed as log reduction in viral titer at 1.6 uM after 24 hrs by immunofluorescent assay. The test is classed as functional. The procedure, abridged:
as §2

Test [14] concerns Influenza A virus. Kind of test: Antiviral activity against Influenza A virus (A/Mexico/4604/2009(H1N1)) infected in MDCK cells from Mill Hill assessed as log reduction in viral titer at 14.2 uM after 24 hrs by immunofluorescent assay. The test is classed as functional. The procedure, abridged: as §2
The test system of test [15] is Influenza A virus. Kind of test: Antiviral activity against sInfluenza A virus (A/California/04/2009(H1N1)) infected in MDCK cells from ATCC assessed as log reduction in viral titer at 128 uM after 24 hrs by immunofluorescent assay. The test is classed as functional. In short, it runs like this: as §1
For test [16], the system named is Influenza A virus. The test is described as follows: Antiviral activity against Influenza A virus (A/Illinois/10/2009(H1N1)) infected in MDCK cells from Mill Hill assessed as log reduction in viral titer at 128 uM after 24 hrs by immunofluorescent assay. The test is classed as functional. In short, it runs like this:
as §2

In test [17] the test system is Influenza A virus. Kind of test: Antiviral activity against sInfluenza A virus (A/California/04/2009(H1N1)) infected in MDCK cells from ATCC assessed as log reduction in viral titer at 4.7 uM after 24 hrs by immunofluorescent assay. The test is classed as functional. In short, it runs like this:
as §1

Test [18] relates to Influenza A virus. Kind of test: microbe, parasite or virus in culture. Conditions: (A/Brazil/1067/2008(H1N1)), MDCK, 72 h.
Test [19] concerns Influenza A virus. Kind of test: Antiviral activity against sInfluenza A virus (A/California/04/2009(H1N1)) infected in MDCK cells from Mill Hill assessed as log reduction in viral titer at 14.2 uM after 24 hrs by immunofluorescent assay. The test is classed as functional. The procedure, abridged:
as §1

The subject of test [20] is Influenza A virus. The test is described as follows: Antiviral activity against sInfluenza A virus (A/California/04/2009(H1N1)) infected in MDCK cells from Mill Hill assessed as log reduction in viral titer at 4.7 uM after 24 hrs by immunofluorescent assay. The test is classed as functional. The procedure, abridged: as §1
Test [21] deals with Influenza A virus. Kind of test: Antiviral activity against Influenza A virus (A/California/04/2009(H1N1)) infected in MDCK cells from ATCC assessed as inhibition of viral replication after 3 days by microscopic analysis using crystal violet stain. The test is classed as functional. The procedure, abridged: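 Confluent MDCK-ATCC monolayers infected with virus diluted to give 15–45 plaques/well. Adsorption 1 h at 37°C without drug, then washed. Overlaid with 0.8% agarose in MEM containing drug plus TPCK-trypsin: 3 μg/ml for seasonal viruses, 2 μg/ml for 2009 A(H1N1). Incubated 3 days at 37°C, 5% CO2. Ethanol-fixed, crystal violet-stained, plaques counted. EC50 by curve fit; duplicates on three occasions, mean ± SD.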

Test [22] has as its system Influenza A virus. The test is described as follows: microbe, parasite or virus in culture. The note with it: (A/Swine/South Dakota/03/2008(H1N1)), MDCK, 72 h.
Test [23] has as its system Influenza A virus. Kind of test: microbe, parasite or virus in culture. Conditions: MDCK, 72 h.
In test [24] the test system is Influenza A virus. Kind of test: Antiviral activity against sInfluenza A virus (A/Washington/29/2009(H1N1)) infected in MDCK cells from ATCC assessed as log reduction in viral titer at 14.2 uM after 24 hrs by immunofluorescent assay. The test is classed as functional, Influenza A virus (A/Washington/29/2009(H1N1)). The procedure, abridged: as §1

One may read the EC50 as the concentration needed to bring the measured effect to its halfway point. Read a low EC50 as an effect from little substance. For the compound `NC(=O)c1nc(F)cnc1O` [FAVIPIRAVIR], the log10FFU worked out at 4.7 in the test with Influenza A virus [1]; 2.4 in the test on Influenza A virus [2]; 3.1 with Influenza A virus [3]; 1.5 in the test on Influenza A virus [5]; 6.2 with Influenza A virus [6]; 3.8 in the test with Influenza A virus [7]. Besides, the log10FFU is reported as 2.1 with Influenza A virus [8]; 36.16 with Influenza A virus [9]; less than 1 in the test with Influenza A virus [10]; less than 1 in the test with Influenza A virus [11]; 1.8 with Influenza A virus [12]; 4.4 with Influenza A virus [13]. Besides, the log10FFU in the test on Influenza A virus [14] was 4.6; in the test with Influenza A virus [15], less than 1; in the test on Influenza A virus [16], less than 1; in the test with Influenza A virus [17] it was 1.8; in the test with Influenza A virus [19], 2.3; in the test on Influenza A virus [20], 3.6. Further, the log10FFU is reported as 0.48 with Influenza A virus [21] and 2.2 with Influenza A virus [24]. Also, the EC50 in the test with Influenza A virus [4] is 1.53 µM; in the test on Influenza A virus [18], 1.85 µM; with Influenza A virus [22], 0.83 µM; with Influenza A virus [23], 3.63 µM.
